The values below come from publication PMC4102938 (British Journal of Cancer, 2014).

Series [1] relates to H1975 cells stably carrying shp73. Nature of the series: MTT growth assay, p73-knockdown cells. The class given is cell-based. As to conditions: Homo sapiens, NCI-H1975, 72 h. In outline:
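H1975 cells stably carrying a p73-targeting or scrambled shRNA were used, made by pLKO.1 lentiviral infection with polybrene for 16 h and puromycin selection for 3 days beginning 2 days after infection. Cells were cultured 3 days with test compound at 0, 1, 3, 10, 30, 100, 320 or 1000 nM. Growth was measured by MTT and IC50 derived. Data are three experiments in triplicate, mean±s.d.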
A general note: Formazan colour is commonly taken as a measure of viable cells.

For series [2], the system named is six NSCLC cell lines (A549, H460, H1975, PC14, H1299, and H23). Nature of the series: Cell cycle analysis by propidium iodide flow cytometry, six lines. As to conditions: range over six NSCLC cell lines, 1 μM, 24 h. The class given is cell-based, human. Summed up:
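A549, H460, H1975, PC14, H1299 and H23 were seeded at 50% confluency, left overnight, then exposed for 24 h to test compound (1 μM) or diluent control. DNA content was stained with propidium iodide, and cell-cycle phase distribution was determined by flow cytometry.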

A further series concerns six NSCLC cell lines. The experiment in a line: Apoptosis, annexin V/propidium iodide flow cytometry, six lines. Conditions: range over six NSCLC cell lines, 24 h. Type of series: cell-based, human. In outline: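 Cells seeded at 50% confluency, incubated overnight, then given fresh medium with diluent control or test compound (1, 10, 100, 1000 nM) for 24 h. Cells were PBS-washed, trypsinized, resuspended in annexin-binding buffer at 1 × 10^6 cells per ml, and stained with annexin V plus propidium iodide. Analysed by flow cytometry; read-out is the percent annexin V/PI co-positive cells.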
(A flow cytometer gives signals particle by particle.)

A short description of series [3]: Body weight of treated mice. Type of series: in vivo. As to conditions: NOD/SCID mice, oral 10 mg kg^−1 thrice weekly for 4 weeks.
Series [4] is described as follows: Peripheral blood analysis after 28-day treatment. The class given is in vivo, NOD/SCID mice. In outline: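 H1975-xenografted male NOD/SCID mice (five per group) were given vehicle (0.6% w/v aqueous Pluronic F-68) or test compound orally, 10 mg kg−1 three times weekly for 4 weeks. After the 28-day treatment, peripheral blood was analysed for white cells, neutrophils, platelets and haematocrit, and serum for albumin, alkaline phosphatase, ALT and creatinine.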

Series [5] has as its system H1975 NSCLC xenografts. Nature of the series: Immunohistochemistry of xenograft tumours. Type of series: in vivo, NOD/SCID mice. As to conditions: end of treatment, 10 mg kg^−1 thrice weekly × 4 weeks. Summed up:
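At the end of the 28-day oral dosing, H1975 xenograft tumours were formalin-fixed, paraffin-embedded and cut at 5.0 μm. Peroxidase was quenched with 3% H2O2, sections blocked 1 h at room temperature in PBS with 3% normal serum, then probed overnight at 4 °C for Ki-67 or TUNEL. Detection used biotinylated secondary (1:200) plus avidin–biotin peroxidase. Three random ×200 fields were scored, counting 100 cells in triplicate; positives are given as % of total cells.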

The test system of another series is 11 NSCLC cell lines. Nature of the series: MTT proliferation assay, 72 h, whole panel. Type of series: cell-based. As to conditions: Homo sapiens, read-out: calculated IC50 values, range. In outline: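 Eleven NSCLC lines (STR-verified) were grown in RPMI 1640 with 10% FBS and penicillin/streptomycin at 37 °C, 5% CO2. Cells were plated at 3 × 10^3 per well and exposed for 72 h to test compound at 0, 0.1, 1, 10, 100 or 1000 nM. Viability was read by MTT absorbance at 570 nm, and IC50 was taken from fitted dose-response curves.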

Series [6] deals with H1975 NSCLC xenografts. Nature of the series: H1975 NSCLC xenograft tumour growth. The class given is in vivo. Conditions: NOD/SCID mice, oral 10 mg kg^−1 thrice weekly for 4 weeks. Summed up: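 Seven-week-old male NOD/SCID mice were injected subcutaneously in both flanks with H1975 cells (1.0 × 10^7) in matrigel. Mice were randomised into two groups of five and dosed orally three times weekly for 4 weeks with vehicle (0.6% w/v aqueous Pluronic F-68) or test compound (10 mg kg−1), with Nutri-Cal given during therapy. Calipers were used three times weekly; volume = width² × length/2. Tumour weights were taken after 28 days.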

For series [7], the system named is H1975 cells stably carrying scramble vector. The experiment in a line: MTT growth assay, scrambled shRNA control cells. Type of series: cell-based, human. In outline:
(§1)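 H1975 cells stably carrying a CRM1-targeting or scrambled shRNA were used, made by pLKO.1 lentiviral infection with polybrene for 16 h and puromycin selection for 3 days starting 2 days post-infection. Cells were cultured 72 h across a cisplatin series up to 10 μg ml−1. Growth was measured by MTT and IC50 derived. Data are three experiments in triplicate, mean±s.d.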

The subject of a further series is PC14 cells, shp73. The experiment in a line: MTT growth assay, transient p73 silencing. The class given is cell-based. As to conditions: Homo sapiens, PC-14.
Series [8] deals with CRM1. Nature of the series: Quantitative RT-PCR of CRM1 mRNA in treated cells. As to conditions: H1975, KPT-330 10–1000 nM, 24 h. Type of series: cell-based, human. Summed up: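 H1975 cells were exposed for 24 h to test compound at 0, 10, 100 or 1000 nM. CRM1 mRNA was quantified by quantitative RT–PCR; experiments were done in triplicate and reported as mean±s.d.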
In series [9] the test system is CRM1. The experiment in a line: Immunoblot of CRM1 protein in treated cells. Type of series: cell-based, human. Conditions: H1975 cell lysate, KPT-330 10–1000 nM, 24 h. Summed up: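 H1975 cells were treated 24 h with test compound at 0, 10, 100 or 1000 nM. Whole-cell lysates were prepared with a mammalian lysis reagent, protein was measured by BCA, and samples were run on SDS-PAGE and blotted to PVDF. Membranes were blocked 1 h in TBS/5% milk/0.5% Tween 20, incubated with primary antibody overnight at 4 °C, then HRP secondary for 1 h at room temperature. Detection was by chemiluminescence, with β-actin as reference and densitometry of bands.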

Series [10] has as its system PC14 cells, scramble vector control. The experiment in a line: MTT growth assay, transient scramble control. Type of series: cell-based. Conditions: Homo sapiens, PC-14.
Series [11] relates to CRM1. Conditions: 24 h of incubation; ref Sun et al (2013); cited from earlier work.
Series [12] relates to H1975 cells stably containing shCRM1. Nature of the series: MTT growth assay, CRM1-knockdown cells. Type of series: cell-based, human. As to conditions: H1975 shCRM1, cisplatin 72 h. In outline:
as §1

pIC50: −log10 of the molar value.

One may read the pIC50 as −log10 of the IC50, conventionally taken in molar units. `O=C(/C=C\n1cnc(-c2cc(C(F)(F)F)cc(C(F)(F)F)c2)n1)NNc1cnccn1` [KPT-330] gave a pIC50 in series [1] of less than 6.00. In series [2], the “G1 cell cycle, range” value is listed as 56–82%; the “G2/M phase, range” value is listed as 2–20%; the “S phase, range” value was 8–20%. Moreover, the “range of apoptosis induced (annexin V/propidium iodide co-positive cells)” value in the series with six NSCLC cell lines was 22–54%. In series [3], the “effect on body weight compared with the vehicle group” value was “did not have a significant effect” and the “mean relative body weight compared with mean starting weight” value is on record as 105%. Further, in series [4] (NOD/SCID mice, 10 mg kg^−1 thrice weekly × 4 weeks, mean±s.d., range 0.15–7.9), the Neut is 1.26±0.5 × 1000 per μl. Besides, the CREAT in series [4] (NOD/SCID mice, 10 mg kg^−1 thrice weekly × 4 weeks, mean±s.d., range 0.2–0.9) turned out to be 0.062 ± 0.01 mg/dL. In [4] (NOD/SCID mice, 10 mg kg^−1 thrice weekly × 4 weeks, mean±s.d., range 2.9–20.9), the WBC is on record as 4.0±0.3 × 1000 per μl. In series [4] (NOD/SCID mice, 10 mg kg^−1 thrice weekly × 4 weeks, mean±s.d., range 17–77), this compound yielded an ALT of 46.2±10.2 U l^−1. In series [4] (NOD/SCID mice, 10 mg kg^−1 thrice weekly × 4 weeks, mean±s.d., range 25–30), this compound registered an Alb of 36.5 ± 0.6 g/L. The compound further gave an HCT in series [4] (NOD/SCID mice, 10 mg kg^−1 thrice weekly × 4 weeks, mean±s.d., range 34–53) of 46.2±7.5%. Further, in series [4] (NOD/SCID mice, 10 mg kg^−1 thrice weekly × 4 weeks, mean±s.d., range 35–96), the ALP was 96±18 U l^−1. In addition, the PLT in [4] (NOD/SCID mice, 10 mg kg^−1 thrice weekly × 4 weeks, mean±s.d., range 685–1436) is 786±180 × 1000 per μl. Also, the “total white blood cells, neutrophils, platelet counts, haematocrit, serum albumin, alkaline phosphatase, ALT and creatinine compared with vehicle group” value in [4] (peripheral blood after the 28-day treatment) is reported as “no significant alterations”. For the same compound, in the series with H1975 NSCLC xenografts [5], the “Ki-67-positive cells in tumour tissue” value is listed as “decreased” and the “percent of TUNEL-positive cells in tumour tissue” value is reported as “increased”. Further, the pIC50 with 11 NSCLC cell lines is 6.00 to 7.60. Moreover, the “tumour growth compared with vehicle-treated controls” value with H1975 NSCLC xenografts [6] is “mark inhibition”. In [7] (Homo sapiens, NCI-H1975, 72 h), this compound had a pIC50 of 7.01. Also, the pIC50 in the series with PC14 cells, shp73 is 6.50. Further, the “CRM1 mRNA levels” value in the series with CRM1 [8] is “no significant change”. The “protein levels of CRM1 (western blot)” value in the series on CRM1 [9] was “dose-dependent decrease”. For the same compound, the pIC50 in [10] was 6.71.
Regarding `CCC(=C/[C@H](C)C/C=C/C(C)=C/[C@@H](C)C(=O)[C@@H](C)[C@H](O)[C@@H](C)C/C(C)=C/C(=O)O)/C=C/[C@@H]1OC(=O)C=C[C@@H]1C` [LMB, Leptomycin B], in the series on CRM1 [11], the “reversibility of binding to CRM1” value is listed as “not reversible”.
A word on the IC50: it is the concentration that gives 50% inhibition. A low value points to higher potency. In the case of `N.N.[Cl][Pt][Cl]` [cisplatin, reference compound], the IC50 in series [12] came to 1.62 µg/mL; in [7] (H1975 scramble, cisplatin 72 h, MTT) it was 8.1 µg/mL.
